Assay results from ChEMBL document CHEMBL1154547, “Salicylanilide esters of N-protected amino acids as novel antimicrobial agents” (Bioorg Med Chem Lett, 2009).
Converted amounts (≈) assume the structure as drawn.

What was measured:
[1] = Lipophilicity, log K of the compound; assay type: physicochemical
Summary of the method: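 Mobile phase used methanol as organic modifier. The capacity factor k was measured and log k calculated from it. Chiral compounds were measured several times.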

Candida albicans [2] = experiment: Antifungal activity against Candida albicans ATCC 44859 after 24 hrs by broth microdilution method; assay type: functional; conditions: ATCC 44859, 24 h
Summary of the method: (§1)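 In vitro antifungal screening against eight strains. Compounds tested at concentrations in the range 62.5–1.95 µmol/L.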

Candida tropicalis [3] = experiment: Antifungal activity against Candida tropicalis ATCC 156 after 24 hrs by broth microdilution method; assay type: functional; conditions: ATCC 156, 24 h; summary of the method: as §1
Pichia kudriavzevii [4] = experiment: Antifungal activity against Candida krusei E28 after 24 hrs by broth microdilution method; assay type: functional; summary of the method: as §1
Nakaseomyces glabratus [5] = experiment: Antifungal activity against Candida glabrata 20/I after 24 hrs by broth microdilution method; assay type: functional; summary of the method: as §1
Trichosporon beigelii [6] = experiment: Antifungal activity against Trichosporon beigelii 1188 after 24 hrs by broth microdilution method; assay type: functional; summary of the method: as §1
Aspergillus fumigatus [7] = experiment: Antifungal activity against Aspergillus fumigatus 231 after 24 hrs by broth microdilution method; assay type: functional; summary of the method: as §1
Lichtheimia corymbifera [8] = experiment: Antifungal activity against Absidia corymbifera 272 after 24 hrs by broth microdilution method; assay type: functional; summary of the method: as §1
[9] = tested on: Trichophyton mentagrophytes; experiment: Antifungal activity against Trichophyton mentagrophytes 445 after 24 hrs by broth microdilution method; assay type: functional; summary of the method: as §1
Candida albicans [10] = experiment: Antifungal activity against Candida albicans ATCC 44859 after 48 hrs by broth microdilution method; assay type: functional; conditions: ATCC 44859, 48 h; summary of the method: as §1
Candida tropicalis [11] = experiment: Antifungal activity against Candida tropicalis ATCC 156 after 48 hrs by broth microdilution method; assay type: functional; conditions: ATCC 156, 48 h; summary of the method: as §1
Pichia kudriavzevii [12] = experiment: Antifungal activity against Candida krusei E28 after 48 hrs by broth microdilution method; assay type: functional; summary of the method: as §1
Nakaseomyces glabratus [13] = experiment: Antifungal activity against Candida glabrata 20/I after 48 hrs by broth microdilution method; assay type: functional; summary of the method: as §1
Trichosporon beigelii [14] = experiment: Antifungal activity against Trichosporon beigelii 1188 after 48 hrs by broth microdilution method; assay type: functional; summary of the method: as §1
Aspergillus fumigatus [15] = experiment: Antifungal activity against Aspergillus fumigatus 231 after 48 hrs by broth microdilution method; assay type: functional; summary of the method: as §1
Lichtheimia corymbifera [16] = experiment: Antifungal activity against Absidia corymbifera 272 after 48 hrs by broth microdilution method; assay type: functional; summary of the method: as §1
[17] = tested on: Trichophyton mentagrophytes; experiment: Antifungal activity against Trichophyton mentagrophytes 445 after 48 hrs by broth microdilution method; assay type: functional; summary of the method: as §1
[18] = tested on: Mycobacterium tuberculosis; experiment: Antitubercular activity against Mycobacterium tuberculosis H37Rv by microplate alamar blue assay; assay type: functional
[19] = tested on: Mycobacterium tuberculosis; experiment: Antitubercular activity against Mycobacterium tuberculosis H37Rv at 6.25 ug/ml by microplate alamar blue assay; assay type: functional
Summary of the method: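 Primary single-concentration screen at the TAACF against M. tuberculosis H37Rv (ATCC 27294) in BACTEC 12B medium, read by Microplate Alamar Blue Assay. Each compound was tested at 6.25 per mL, or at the molar equivalent of the highest-molecular-weight compound in its congener series.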

SMILES | log K [1] | IC80 (Candida albicans [2]) [µg/mL] | IC80 (Candida tropicalis [3]) [µg/mL] | IC80 (Pichia kudriavzevii [4]) [µg/mL] | IC80 (Nakaseomyces glabratus [5]) [µg/mL] | IC80 (Trichosporon beigelii [6]) [µg/mL] | IC80 (Aspergillus fumigatus [7]) [µg/mL] | IC80 (Lichtheimia corymbifera [8]) [µg/mL] | IC80 [9] [µg/mL] | IC80 (Candida albicans [10]) [µg/mL] | IC80 (Candida tropicalis [11]) [µg/mL] | IC80 (Pichia kudriavzevii [12]) [µg/mL] | IC80 (Nakaseomyces glabratus [13]) [µg/mL] | IC80 (Trichosporon beigelii [14]) [µg/mL] | IC80 (Aspergillus fumigatus [15]) [µg/mL] | IC80 (Lichtheimia corymbifera [16]) [µg/mL] | IC80 [17] [µg/mL] | MIC [18] [µg/mL] | inhibition at 6.25 µg/mL [19] [%]
O=C(CNC(=O)OCc1ccccc1)Oc1ccc(Cl)cc1C(=O)Nc1ccc(C(F)(F)F)cc1 | 0.7292 | 62.5 (≈ 123 µM) | 125 (≈ 247 µM) | 31.2 (≈ 61.7 µM) | 31.2 (≈ 61.7 µM) | 31.2 (≈ 61.7 µM) | 125 (≈ 247 µM) | 31.2 (≈ 61.7 µM) | 15.6 (≈ 30.8 µM) | 62.5 (≈ 123 µM) | > 125 | 31.2 (≈ 61.7 µM) | > 125 | 31.2 (≈ 61.7 µM) | > 125 | 31.2 (≈ 61.7 µM) | 15.6 (≈ 30.8 µM) | > 6.25 | 89
C[C@H](NC(=O)OCc1ccccc1)C(=O)Oc1ccc(Cl)cc1C(=O)Nc1ccc(C(F)(F)F)cc1 | 0.8149 | 62.5 (≈ 120 µM) | 500 (≈ 960 µM) | 7.81 (≈ 15 µM) | 125 (≈ 240 µM) | 62.5 (≈ 120 µM) | 7.81 (≈ 15 µM) | 31.2 (≈ 60 µM) | 1.95 (≈ 3.74 µM) | 250 (≈ 480 µM) | 500 (≈ 960 µM) | 31.2 (≈ 60 µM) | 250 (≈ 480 µM) | 250 (≈ 480 µM) | 15.6 (≈ 30 µM) | 62.5 (≈ 120 µM) | 1.95 (≈ 3.74 µM) | 3.13 (≈ 6.01 µM) | 99
CC(C)[C@H](NC(=O)OCc1ccccc1)C(=O)Oc1ccc(Cl)cc1C(=O)Nc1ccc(Cl)cc1 | 0.9421 | > 62.5 | > 62.5 | 31.2 (≈ 60.6 µM) | > 62.5 | > 62.5 | > 62.5 | > 62.5 | 15.6 (≈ 30.3 µM) | > 62.5 | > 62.5 | 15.6 (≈ 30.3 µM) | > 62.5 | 31.2 (≈ 60.6 µM) | > 62.5 | > 62.5 | 15.6 (≈ 30.3 µM) | > 6.25 | 38
O=C(CNC(=O)OCc1ccccc1)Oc1ccc(Cl)cc1C(=O)Nc1ccc(Cl)cc1 | 0.6367 | 62.5 (≈ 132 µM) | 31.2 (≈ 66 µM) | 31.2 (≈ 66 µM) | 62.5 (≈ 132 µM) | 62.5 (≈ 132 µM) | > 62.5 | 31.2 (≈ 66 µM) | 15.6 (≈ 33 µM) | 62.5 (≈ 132 µM) | 31.2 (≈ 66 µM) | 31.2 (≈ 66 µM) | 62.5 (≈ 132 µM) | > 62.5 | > 62.5 | 62.5 (≈ 132 µM) | 15.6 (≈ 33 µM) | > 6.25 | 16
O=C(CNC(=O)OCc1ccccc1)Oc1ccc(Cl)cc1C(=O)Nc1cccc(Cl)c1 | 0.6119 | > 62.5 | > 62.5 | 62.5 (≈ 132 µM) | 62.5 (≈ 132 µM) | > 62.5 | > 62.5 | 62.5 (≈ 132 µM) | 31.2 (≈ 66 µM) | > 62.5 | > 62.5 | 62.5 (≈ 132 µM) | > 62.5 | > 62.5 | > 62.5 | 62.5 (≈ 132 µM) | 31.2 (≈ 66 µM) | > 6.25 | 7
C[C@@H](NC(=O)OCc1ccccc1)C(=O)Oc1ccc(Cl)cc1C(=O)Nc1cccc(Cl)c1 | 0.699 | 62.5 (≈ 128 µM) | 62.5 (≈ 128 µM) | 31.2 (≈ 64.1 µM) | 62.5 (≈ 128 µM) | > 62.5 | > 62.5 | 31.2 (≈ 64.1 µM) | 7.81 (≈ 16 µM) | > 62.5 | > 62.5 | 31.2 (≈ 64.1 µM) | 62.5 (≈ 128 µM) | > 62.5 | > 62.5 | 31.2 (≈ 64.1 µM) | 7.81 (≈ 16 µM) | > 6.25 | 36
O=C(CNC(=O)OCc1ccccc1)Oc1ccc(Cl)cc1C(=O)Nc1ccc(Cl)c(Cl)c1 | 0.8639 | > 62.5 | > 62.5 | > 62.5 | > 62.5 | > 62.5 | > 62.5 | 62.5 (≈ 123 µM) | 31.2 (≈ 61.5 µM) | > 62.5 | > 62.5 | > 62.5 | > 62.5 | > 62.5 | > 62.5 | > 62.5 | 31.2 (≈ 61.5 µM) | > 6.25 | 0
C[C@H](NC(=O)OCc1ccccc1)C(=O)Oc1ccc(Cl)cc1C(=O)Nc1cccc(Cl)c1 | 0.6995 | 31.2 (≈ 64.1 µM) | > 62.5 | 31.2 (≈ 64.1 µM) | 31.2 (≈ 64.1 µM) | > 62.5 | 62.5 (≈ 128 µM) | 15.6 (≈ 32.1 µM) | 7.81 (≈ 16 µM) | > 62.5 | > 62.5 | 31.2 (≈ 64.1 µM) | > 62.5 | > 62.5 | > 62.5 | 15.6 (≈ 32.1 µM) | 7.81 (≈ 16 µM) | 3.13 (≈ 6.42 µM) | 97
O=C(N[C@@H](Cc1ccccc1)C(=O)Oc1ccc(Cl)cc1C(=O)Nc1ccc(Cl)cc1)OCc1ccccc1 | 1.0971 | 62.5 (≈ 111 µM) | 31.2 (≈ 55.5 µM) | 15.6 (≈ 27.7 µM) | 31.2 (≈ 55.5 µM) | 31.2 (≈ 55.5 µM) | > 62.5 | 15.6 (≈ 27.7 µM) | 7.81 (≈ 13.9 µM) | 62.5 (≈ 111 µM) | 31.2 (≈ 55.5 µM) | 15.6 (≈ 27.7 µM) | 31.2 (≈ 55.5 µM) | 62.5 (≈ 111 µM) | > 62.5 | 15.6 (≈ 27.7 µM) | 7.81 (≈ 13.9 µM) | > 6.25 | 16
NNC(=O)c1ccncc1 [ISONIAZID] | – | – | – | – | – | – | – | – | – | – | – | – | – | – | – | – | – | 0.025 (≈ 0.182 µM) | –
OC(Cn1cncn1)(Cn1cncn1)c1ccc(F)cc1F [FLUCONAZOLE] | – | 0.06 (≈ 0.196 µM) | 0.12 (≈ 0.392 µM) | 3.91 (≈ 12.8 µM) | 0.98 (≈ 3.2 µM) | 0.24 (≈ 0.784 µM) | > 125 | > 125 | 1.95 (≈ 6.37 µM) | 0.12 (≈ 0.392 µM) | > 125 | 15.6 (≈ 51 µM) | 3.91 (≈ 12.8 µM) | 0.48 (≈ 1.57 µM) | > 125 | > 125 | 3.91 (≈ 12.8 µM) | – | –
CC(C)[C@@H](NC(=O)OCc1ccccc1)C(=O)Oc1ccc(Cl)cc1C(=O)Nc1ccc(Cl)cc1 | 0.9417 | > 62.5 | > 62.5 | 31.2 (≈ 60.6 µM) | > 62.5 | > 62.5 | > 62.5 | > 62.5 | 15.6 (≈ 30.3 µM) | > 62.5 | > 62.5 | 31.2 (≈ 60.6 µM) | > 62.5 | > 62.5 | > 62.5 | > 62.5 | 15.6 (≈ 30.3 µM) | > 6.25 | 77
